# Measurements taken from ChEMBL document CHEMBL1123579, “Synthesis and evaluation of mono-, di-, and trifluoroethenyl-GABA derivatives as GABA-T inhibitors” (J Med Chem, 1987).
# Assays:
# [1] = Dissociation constant pKa was reported.; assay type: physicochemical
# Mus musculus [2] = assay: Brain GABA level was measured in mice 6 hour after intraperitoneal administration at a dose of 1.9 mM/ kg.; assay type: functional
# In short: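 Male Swiss Albino mice (20–25 g), housed five per cage with free food and water on a 12-h light cycle, received drug ip as aqueous solution and were decapitated 6 h later. Half-brain homogenized in 10 mL 0.2 N HClO4, and supernatant GABA measured on an automatic amino acid analyzer. Mean ± SEM of five animals; control n = 15 pooled across days; Student's t test.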
# Mus musculus [3] = assay: In vivo brain GABA-T activity was measured in mice 6 hour after intraperitoneal administration at a dose of 1.9 mM / kg.; assay type: functional
# In short: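 Male Swiss Albino mice (20–25 g) received drug ip as aqueous solution and were decapitated 6 h later. Half-brain was frozen, then homogenized in 9 volumes of 10 mM KH2PO4 pH 6.8 with 0.1 mM pyridoxal phosphate, 1 mM EDTA, 0.1 mM glutathione, 0.13% Triton X-100 and 20% glycerol for GABA-T activity. Mean ± SEM, n = 5; control n = 15; Student's t test.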
# Mus musculus [4] = assay: Brain GABA level was measured in mice 6 hour after intraperitoneal administration at a dose of 3.8 mM/ kg.; assay type: functional
# In short: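 Male Swiss Albino mice (20–25 g), housed five per cage under a 12-h light-dark cycle, were given drug ip as an aqueous solution. They were decapitated 6 h later and brains split sagittally and frozen. Half-brain was homogenized in 10 mL 0.2 N HClO4, and supernatant GABA was measured by automatic amino acid analyzer. Values are mean ± SEM of five animals (controls: 15, different days); Student's t test.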
# Mus musculus [5] = assay: In vivo brain GABA-T activity was measured in mice 6 hour after intraperitoneal administration at a dose of 3.8 mM / kg.; assay type: functional
# In short: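 Male Swiss Albino mice (20–25 g) got an ip aqueous dose and were decapitated 6 h later. Brains were split sagittally and frozen. Half-brain was homogenized in 9 volumes of 10 mM KH2PO4 pH 6.8 with 0.1 mM pyridoxal phosphate, 1 mM EDTA, 0.1 mM glutathione, 0.13% Triton X-100 and 20% glycerol for GABA-T activity. Values are mean ± SEM, n = 5 (controls 15); Student's t test.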
Structure (SMILES),pKa [1],Activity (Mus musculus [2]) [µM/g],Activity (Mus musculus [3]) [mM/h],Activity (Mus musculus [4]) [µM/g],Activity (Mus musculus [5]) [mM/h]
C#CC(N)CCC(=O)O (stereo unspecified),8.2,,,,
NC(C=C(F)F)CCC(=O)O (stereo unspecified),9.32,2.8,42.4,,
NC(/C=C\F)CCC(=O)O (stereo unspecified),9.35,9.8,38.3,,
C=C(F)C(N)CCC(=O)O (stereo unspecified),8.32,3.6,59.7,,
C=CC(N)CCC(=O)O (stereo unspecified) [VIGABATRIN],9.5,9.1,29.3,,
NC(CCC(=O)O)C(F)=C(F)F (stereo unspecified),7.87,,,2.7,69.4
